Data as given in ChEMBL document CHEMBL4610112, “Novel Pyrrolopyridone Bromodomain and Extra-Terminal Motif (BET) Inhibitors Effective in Endocrine-Resistant ER+ Breast Cancer with Acquired Resistance to Fulvestrant and Palbociclib” (J Med Chem, 2020).
The source made the active and inactive calls. The rule behind the calls is not given here.

Key:
[1] = target: T1, Bromodomain-containing protein 4 (Homo sapiens, UniProt O60885); test: Displacement of APC-labeled biotinylated-avidin from Euphorium-chelated recombinant human BRD4 bromodomain 1 expressed in Escherichia coli preincubated for 15 mins followed by APC-labeled biotinylated-avidin addition and measured after 1 hr under dark condition by TR-FRET assay
[2] = Growth inhibition of fulvestrant-resistant human MCF7:CFR cells measured after 5 days by Hoechst 33342 dye based imaging analysis; format: functional, cell-based; conditions: 120 h
Summary of the method: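 MCF-7:CFR cells kept 2 days in phenol red-free RPMI 1640 with 10% charcoal–dextran FBS, then seeded at 2000 cells/well. Single treatment at 0.1 nM–10 μM (0.1% DMSO final) for 5 days. Nuclei stained with Hoechst 33342 and counted by imaging. Survival normalized to DMSO (100%) and JQ1 3 μM (0%). Mean ± SEM from at least two passages, triplicates in each.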

CYP3A4 = CYP3A4 (Homo sapiens, UniProt P08684); test: Inhibition of human CYP3A4 at 10 uM; format: ADME
Chain of CYP3A4 (P08684 whole entry): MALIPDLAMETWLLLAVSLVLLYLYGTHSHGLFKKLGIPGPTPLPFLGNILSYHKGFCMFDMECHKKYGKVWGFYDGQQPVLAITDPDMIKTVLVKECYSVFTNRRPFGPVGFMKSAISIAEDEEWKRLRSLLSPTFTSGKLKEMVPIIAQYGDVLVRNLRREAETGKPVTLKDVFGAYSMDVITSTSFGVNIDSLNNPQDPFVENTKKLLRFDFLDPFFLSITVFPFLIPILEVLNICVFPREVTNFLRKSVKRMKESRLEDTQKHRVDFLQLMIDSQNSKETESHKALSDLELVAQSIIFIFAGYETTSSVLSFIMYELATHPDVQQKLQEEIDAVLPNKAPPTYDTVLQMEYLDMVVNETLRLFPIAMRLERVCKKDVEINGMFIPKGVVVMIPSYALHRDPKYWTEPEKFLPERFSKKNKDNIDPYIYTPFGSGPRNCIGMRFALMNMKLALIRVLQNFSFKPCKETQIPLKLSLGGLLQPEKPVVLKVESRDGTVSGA
MCF7:CFR [3] = test: Growth inhibition of fulvestrant-resistant human MCF7:CFR 3D spheroid cells at 100 nM supplemented with fresh medium containing compound every 2 to 3 days for 9 days by celltitre-glo assay relative to control; format: functional
Summary of the method: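 MCF-7:CFR cells seeded at 1000 cells/well in ultralow-attachment round-bottom plates and grown 24 h untreated as spheroids. Half the medium then replaced with 2× treatment medium, repeated every 2–3 days. Viability read by CellTiter-Glo 3D luminescence at day 9 and normalized to blank (medium plus reagent).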

CYP2C8 = CYP2C8 (Homo sapiens, UniProt P10632); test: Inhibition of human CYP2C8 at 10 uM; format: ADME
Chain of CYP2C8 (P10632 whole entry): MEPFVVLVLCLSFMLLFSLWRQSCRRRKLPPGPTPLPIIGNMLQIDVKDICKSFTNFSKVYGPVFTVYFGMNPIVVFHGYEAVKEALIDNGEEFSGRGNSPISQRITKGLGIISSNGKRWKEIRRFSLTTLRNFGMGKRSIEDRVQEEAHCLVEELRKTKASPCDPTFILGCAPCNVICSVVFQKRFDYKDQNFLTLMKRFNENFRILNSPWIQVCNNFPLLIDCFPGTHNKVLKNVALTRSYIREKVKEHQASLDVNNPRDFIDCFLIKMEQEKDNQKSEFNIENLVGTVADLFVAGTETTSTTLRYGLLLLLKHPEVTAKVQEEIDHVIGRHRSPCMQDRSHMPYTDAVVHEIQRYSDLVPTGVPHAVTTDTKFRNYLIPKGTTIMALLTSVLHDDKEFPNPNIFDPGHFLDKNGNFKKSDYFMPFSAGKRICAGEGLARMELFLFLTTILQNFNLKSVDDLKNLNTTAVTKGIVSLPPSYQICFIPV
MCF7:TAM1 [4] = test: Antitumor activity against human MCF7:TAM1 cells xenografted in ovariectomized athymic Nude-Foxn1 mouse assessed as tumor growth inhibition at 50 mg/kg/day, po administered via gavage for 4 weeks in presence of fulvestrant; format: functional, organism-based
Summary of the method: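 Orthotopic xenografts of MCF-7:Tam1 cells in 4–6 week old female ovariectomized athymic nude (nude/Foxn1) mice, established with daily tamoxifen 1.5 mg/mouse. Daily oral gavage at 50 (mg/kg)/day for 4 weeks in 0.5% (w/v) HPMC/TWEEN80 1% in water, given alongside fulvestrant 1 mg/mouse/week sc. Tumor volume measured weekly by caliper as length × width² × π/6. TGI computed from day 28 versus initial volumes, relative to vehicle.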

[5] = target: T1, Bromodomain-containing protein 4; test: Displacement of APC-labeled biotinylated-avidin from Euphorium-chelated recombinant human BRD4 bromodomain 2 expressed in Escherichia coli preincubated for 15 mins followed by APC-labeled biotinylated-avidin addition and measured after 1 hr under dark condition by TR-FRET assay
MCF7:CFR [6] = test: Down regulation of c-MYC gene expression in fulvestrant-resistant human MCF7:CFR cells at 100 nM measured after 24 hrs; format: functional, cell-based
Summary of the method: (§1)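 MCF-7:CFR cells exposed to compound at 100 nM, with DMSO (0.01%) as control, for 24 h. RNA extracted and analysed by RNA-seq. Values are log2-fold changes in gene expression against the vehicle control.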

MCF7:CFR [7] = test: Down regulation of n-MYC gene expression in fulvestrant-resistant human MCF7:CFR cells at 100 nM measured after 24 hrs; format: functional, cell-based; summary of the method: as §1
MCF7:CFR [8] = test: Up regulation of CDKN1B gene expression in fulvestrant-resistant human MCF7:CFR cells at 100 nM measured after 24 hrs; format: functional, cell-based; summary of the method: as §1
MCF7:CFR [9] = test: Down regulation of cyclin-D gene expression in fulvestrant-resistant human MCF7:CFR cells at 100 nM measured after 24 hrs; format: functional, cell-based; summary of the method: as §1
MCF7:CFR [10] = test: Growth inhibition of fulvestrant-resistant human MCF7:CFR cells at < 300 nM treated for 3 hrs followed by compound washout and measured after 5 days by Hoechst 33342 dye based imaging analysis; format: functional, cell-based
[11] = Protein binding in plasma (unknown origin); format: ADME, cell-free; conditions: human
Summary of the method: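 Protein binding reported as percent bound, ketoconazole as reference compound. Run by a contract lab.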

MCF7:TAM1 [12] = test: Antitumor activity against human MCF7:TAM1 cells xenografted in ovariectomized athymic Nude-Foxn1 mouse assessed as tumor growth inhibition at 50 mg/kg/day, po administered via gavage for 4 weeks; format: functional, organism-based
CYP2D6 = CYP2D6 (Homo sapiens, UniProt P10635); test: Inhibition of human CYP2D6 at 10 uM; format: ADME
Chain of CYP2D6 (P10635 whole entry): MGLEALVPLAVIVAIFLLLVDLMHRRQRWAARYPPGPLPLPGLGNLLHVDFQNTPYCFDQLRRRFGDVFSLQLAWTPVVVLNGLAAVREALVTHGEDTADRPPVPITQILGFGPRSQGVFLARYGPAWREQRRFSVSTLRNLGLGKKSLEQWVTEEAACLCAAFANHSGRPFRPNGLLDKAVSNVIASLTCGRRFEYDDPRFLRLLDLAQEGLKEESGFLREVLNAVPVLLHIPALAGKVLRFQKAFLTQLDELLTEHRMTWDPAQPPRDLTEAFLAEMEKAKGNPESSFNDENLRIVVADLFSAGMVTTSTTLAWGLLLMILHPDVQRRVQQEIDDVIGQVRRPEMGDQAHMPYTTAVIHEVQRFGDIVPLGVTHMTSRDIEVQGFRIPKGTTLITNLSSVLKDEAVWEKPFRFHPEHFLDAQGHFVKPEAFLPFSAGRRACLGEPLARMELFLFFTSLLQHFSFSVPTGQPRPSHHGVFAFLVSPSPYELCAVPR

CYP2A6 = CYP2A6 (Homo sapiens, UniProt P11509); test: Inhibition of human CYP2A6 at 10 uM; format: ADME
Chain of CYP2A6 (P11509 whole entry): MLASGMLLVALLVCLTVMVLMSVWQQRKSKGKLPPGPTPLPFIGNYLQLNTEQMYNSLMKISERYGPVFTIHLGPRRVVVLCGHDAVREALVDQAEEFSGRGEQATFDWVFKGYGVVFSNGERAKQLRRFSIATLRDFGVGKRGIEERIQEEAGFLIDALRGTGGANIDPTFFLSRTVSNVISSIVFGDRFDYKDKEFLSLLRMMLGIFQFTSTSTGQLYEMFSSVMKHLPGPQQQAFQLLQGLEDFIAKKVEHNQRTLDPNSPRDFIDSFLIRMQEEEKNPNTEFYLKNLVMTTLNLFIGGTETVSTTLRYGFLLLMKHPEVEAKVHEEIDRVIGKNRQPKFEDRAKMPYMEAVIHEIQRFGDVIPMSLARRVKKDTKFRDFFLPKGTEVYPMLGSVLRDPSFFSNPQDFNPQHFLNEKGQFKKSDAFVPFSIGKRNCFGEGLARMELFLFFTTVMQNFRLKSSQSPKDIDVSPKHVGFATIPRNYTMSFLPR

Question: For `Cc1cccc(C)c1Cn1ccc2c(NS(C)(=O)=O)cc(-c3cn(C)c4c(=O)[nH]ccc34)cc21`, which IC50 [1] is on record?
Answer: 175 nM

Question: And the IC50 [2]?
Answer: 49 nM

Question: For `CCS(=O)(=O)N(c1cccc2c1nc(-c1cn(C)c3c(=O)[nH]ccc13)n2Cc1ccc(F)cc1)S(=O)(=O)CC`, which IC50 [2] is on record?
Answer: 1780 nM

Question: For `Cc1ncc2n1-c1ccc(Cl)cc1C(c1ccccc1F)=NC2` [MIDAZOLAM], which inhibition at 10 µM (CYP3A4) is on record?
Answer: 99.5%

Question: Which IC50 [1] does the source give for `Cn1cc(-c2cc(NS(C)(=O)=O)c3cnn(Cc4ccc(F)cc4)c3c2)c2cc[nH]c(=O)c21` here?
Answer: 89 nM

Question: What about the IC50 [2] of the same compound?
Answer: 68 nM

Question: Which results are given for `Cn1cc(-c2cc(NS(C)(=O)=O)c3ccn(CC4CC(F)(F)C4)c3c2)c2cc[nH]c(=O)c21`?
Answer: IC50 [1]: 161 nM; IC50 [2]: 62 nM

Question: What does the source list for `Cn1cc(-c2cc(NS(C)(=O)=O)c3ccn(Cc4cccc(F)c4)c3c2)c2cc[nH]c(=O)c21`?
Answer: IC50 [1]: 174 nM; IC50 [2]: 70 nM

Question: Which IC50 [1] does the source give for `CCC(c1ccccn1)(c1ccccn1)n1ccc2c(NS(=O)(=O)CC)cc(-c3cn(C)c4c(=O)[nH]ccc34)cc21` here?
Answer: 9.4 nM

Question: What about the IC50 [2] of the same compound?
Answer: 2.2 nM

Question: With `C[C@]12CC[C@@H]3c4ccc(O)cc4C[C@@H](CCCCCCCCC[S+]([O-])CCCC(F)(F)C(F)(F)F)[C@H]3[C@@H]1CC[C@@H]2O` (some centres not stated) as the compound, how does the “growth inhibition (GI)” value (MCF7:CFR [3]) read?
Answer: inactive

Question: With `CC(=O)O[C@H]1C(=O)[C@@]2(C)[C@H]([C@H](OC(=O)c3ccccc3)[C@]3(O)C[C@H](OC(=O)[C@H](O)[C@@H](NC(=O)c4ccccc4)c4ccccc4)C(C)=C1C3(C)C)[C@]1(OC(C)=O)CO[C@@H]1C[C@@H]2O` [PACLITAXEL] as the compound, how does the inhibition at 10 µM (CYP2C8) read?
Answer: 80.9%

Question: Which TGI (MCF7:TAM1 [4]) does the source give for `CCNC(=O)C[C@@H]1N=C(c2ccc(Cl)cc2)c2cc(OC)ccc2-n2c(C)nnc21` here?
Answer: Active

Question: Which IC50 [1] does the source give for `CC(C)C(=O)Nc1cc(-c2cn(C)c3c(=O)[nH]ccc23)cc2c1ccn2C(C)(c1ccccn1)c1ccccn1` here?
Answer: 13 nM

Question: What about the IC50 [2] of the same compound?
Answer: 17 nM

Question: What about the IC50 [5] of the same compound?
Answer: 62.8 nM

Question: What does the source list for `CCS(=O)(=O)Nc1cc(-c2cn(C)c3c(=O)[nH]ccc23)cc2c1ccn2Cc1ccc(F)cc1`?
Answer: IC50 [1]: 48 nM; IC50 [2]: 56 nM

Question: Which “growth inhibition (GI)” value (MCF7:CFR [3]) does the source give for `COc1nnc2ccc(N3CCC(c4ccc(OCCN5CCN(C)C(=O)[C@H]5C)cc4)CC3)nn12` here?
Answer: Active

Question: Which IC50 [1] does the source give for `CCS(=O)(=O)Nc1cc(-c2cn(C)c3c(=O)[nH]ccc23)cc2c1ccn2C(c1ccccc1)c1ccccc1` here?
Answer: 83 nM

Question: And the IC50 [2]?
Answer: 15 nM

Question: Which IC50 [1] does the source give for `Cn1cc(-c2cc(C(C)(C)O)c3ccn(C(C)(c4ccccn4)c4ccccn4)c3c2)c2cc[nH]c(=O)c21` here?
Answer: 39.6 nM

Question: What about the IC50 [2] of the same compound?
Answer: 20 nM

Question: What about the IC50 [5] of the same compound?
Answer: 220 nM

Question: With `Cc1sc2c(c1C)C(c1ccc(Cl)cc1)=N[C@@H](CC(=O)OC(C)(C)C)c1nnc(C)n1-2` as the compound, how does the IC50 [2] read?
Answer: 90 nM

Question: What about the “growth inhibition (GI)” value (MCF7:CFR [3]) of the same compound?
Answer: Active

Question: What about the Activity (MCF7:CFR [6]) of the same compound?
Answer: Active

Question: And the Activity (MCF7:CFR [7])?
Answer: Active

Question: And the Activity (MCF7:CFR [8])?
Answer: Active

Question: And the Activity (MCF7:CFR [9])?
Answer: Active

Question: What about the “growth inhibition (GI)” value (MCF7:CFR [10]) of the same compound?
Answer: inactive

Question: For `Cn1cc(-c2cc(NS(C)(=O)=O)c3ccn(CC4(C)COC4)c3c2)c2cc[nH]c(=O)c21`, which IC50 [1] is on record?
Answer: 180 nM

Question: And the IC50 [2]?
Answer: 134 nM

Question: For `Cc1cc(F)ccc1Cn1ccc2c(NS(C)(=O)=O)cc(-c3cn(C)c4c(=O)[nH]ccc34)cc21`, which IC50 [1] is on record?
Answer: 600 nM

Question: And the IC50 [2]?
Answer: 119 nM

Question: For `CC(=O)N1CCN(c2ccc(OCC3COC(Cn4ccnc4)(c4ccc(Cl)cc4Cl)O3)cc2)CC1` (configuration not stated) [KETOCONAZOLE], which PPB [11] is on record?
Answer: 98.35%

Question: Which IC50 [1] does the source give for `CCS(=O)(=O)Nc1cc(-c2cn(C)c3c(O)nccc23)cc2c1cnn2Cc1ccc(F)cc1` here?
Answer: 54 nM

Question: And the IC50 [2]?
Answer: 25 nM

Question: With `Cn1cc(-c2cc(NS(C)(=O)=O)cc3ccn(Cc4ccc(F)cc4)c23)c2cc[nH]c(=O)c21` as the compound, how does the IC50 [1] read?
Answer: 1180 nM

Question: What about the IC50 [2] of the same compound?
Answer: 1990 nM

Question: Which results are given for `Cn1cc(-c2cc(NS(C)(=O)=O)c3ccn(Cc4ccc(F)cc4)c3c2)c2ccnc(O)c21`?
Answer: IC50 [1]: 96 nM; IC50 [2]: 17 nM

Question: Which IC50 [1] does the source give for `Cn1cc(-c2cc(NS(C)(=O)=O)c3ccn(C(C)(c4ccccn4)c4ccccn4)c3c2)c2cc[nH]c(=O)c21` here?
Answer: 12.9 nM

Question: And the IC50 [2]?
Answer: 10 nM

Question: What about the IC50 [5] of the same compound?
Answer: 12.7 nM

Question: Which IC50 [1] does the source give for `CCS(=O)(=O)Nc1cccc2c1nc(-c1cn(C)c3c(=O)[nH]ccc13)n2Cc1ccc(F)cc1` here?
Answer: 1430 nM

Question: What about the IC50 [2] of the same compound?
Answer: 708 nM

Question: Which results are given for `Cc1cc(F)cc(C)c1Cn1ccc2cc(NS(C)(=O)=O)cc(-c3cn(C)c4c(=O)[nH]ccc34)c21`?
Answer: IC50 [1]: 1400 nM; IC50 [2]: 526 nM

Question: For `CC/C(=C(\c1ccc(O)cc1)c1ccc(OCCN(C)C)cc1)c1ccccc1`, which “growth inhibition (GI)” value (MCF7:CFR [3]) is on record?
Answer: inactive

Question: Which IC50 [1] does the source give for `Cc1cc(F)ccc1Cn1ccc2cc(NS(C)(=O)=O)cc(-c3cn(C)c4c(=O)[nH]ccc34)c21` here?
Answer: 1000 nM

Question: And the IC50 [2]?
Answer: 3580 nM

Question: With `CCS(=O)(=O)Nc1cc(-c2cn(C)c3c(=O)[nH]ccc23)cc2c1ccn2Cc1c(C)cccc1C` as the compound, how does the IC50 [1] read?
Answer: 158 nM

Question: What about the IC50 [2] of the same compound?
Answer: 35 nM

Question: With `CC/C(=C(\c1ccccc1)c1ccc(OCCN(C)C)cc1)c1ccccc1` as the compound, how does the TGI (MCF7:TAM1 [12]) read?
Answer: inactive

Question: Which inhibition at 10 µM (CYP2D6) does the source give for `COc1ccc2c(c1)[C@]13CCCC[C@@H]1[C@H](C2)N(C)CC3` [DEXTROMETHORPHAN] here?
Answer: 94.4%

Question: With `O=c1ccc2ccccc2o1` [COUMARIN] as the compound, how does the inhibition at 10 µM (CYP2A6) read?
Answer: 98.2%

Question: Which results are given for `CC(=O)Nc1cc(-c2cn(C)c3c(=O)[nH]ccc23)cc2c1ccn2C(C)(c1ccccn1)c1ccccn1`?
Answer: IC50 [1]: 8.3 nM; IC50 [2]: 11 nM; IC50 [5]: 21.6 nM
